From ChEMBL document CHEMBL3120160, “Nucleotide prodrugs of 2'-deoxy-2'-spirooxetane ribonucleosides as novel inhibitors of the HCV NS5B polymerase” (J Med Chem, 2014)

How the values were obtained:
[1] = Cytotoxicity against human HuH7 cells assessed as inhibition of cell proliferation after 3 days by BrdU incorporation assay; format: cell-based, Huh-7
Summary of the method: (§1)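 Huh7 HCV replicon cells treated with compound for 3 days in 384-well format; antiviral EC50 and cytotoxic CC50 are each the mean of at least three repeats.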

[2] = tested on: Hepatitis C virus; assay: Antiviral activity against Hepatitis C virus genotype 1b in human Huh7-luc clone ET replicon cells assessed as inhibition of replicon replication after 3 days by luciferase assay; format: functional, organism-based, Hepacivirus hominis; conditions: Huh-7, 72 h; summary of the method: as §1
[3] = Inhibition of wild type Hepatitis C virus truncated NS5B RNA dependent RNA polymerase lacking C-terminal 21 aminoacids using cIRES as template after 2 hrs by filter plate assay; set-up: species or system Hepacivirus hominis
Summary of the method: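 Wild-type HCV RdRp biochemical assay, tested with the nucleoside 5′-triphosphate (NTP) form; value reported as Ki, the average of two independent experiments.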

[4] = tested on: Liver; assay: AUC (0 to infinity) in Sprague-Dawley rat liver assessed as triphosphate metabolite level at 50 mg/kg, po administered as single dose; format: ADME, organism-based; set-up: time infinity, dose 50 mg/kg, route oral; conditions: in vivo
[5] = tested on: Liver; assay: AUC (0 to last) in Sprague-Dawley rat liver assessed as triphosphate metabolite level at 50 mg/kg, po administered as single dose; format: ADME, organism-based; set-up: time 0 - last, dose 50 mg/kg, route oral; conditions: in vivo
[6] = tested on: Liver; assay: Tmax in Sprague-Dawley rat liver assessed as triphosphate metabolite level at 50 mg/kg, po administered as single dose; format: ADME, organism-based; set-up: dose 50 mg/kg, route oral; conditions: in vivo
[7] = tested on: Liver; assay: Cmax in Sprague-Dawley rat liver assessed as triphosphate metabolite level at 50 mg/kg, po administered as single dose measured per gm of tissue; format: ADME, organism-based; set-up: dose 50 mg/kg, route oral; conditions: in vivo
[8] = tested on: Hepatocyte; assay: Prodrug activation in human hepatocytes assessed as triphosphate metabolite formation at 10 uM after 8 hrs by LC-MS analysis; format: ADME, cell-based
Summary of the method: (§2)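 Prodrugs incubated at 10 μM with rat or human hepatocyte cultures; triphosphate metabolite quantified by LC–MS of cell lysates at 2 and 8 h.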

[9] = tested on: Hepatocyte; assay: Prodrug activation in rat hepatocytes assessed as triphosphate metabolite formation at 10 uM after 8 hrs by LC-MS analysis; format: ADME, cell-based; summary of the method: as §2
[10] = tested on: Hepatocyte; assay: Prodrug activation in human hepatocytes assessed as triphosphate metabolite formation at 10 uM after 2 hrs by LC-MS analysis; format: ADME, cell-based; summary of the method: as §2
[11] = tested on: Hepatocyte; assay: Prodrug activation in rat hepatocytes assessed as triphosphate metabolite formation at 10 uM after 2 hrs by LC-MS analysis; format: ADME, cell-based; summary of the method: as §2
[12] = tested on: Hepatitis C virus; assay: Ratio of EC50 for Hepatitis C virus genotype 1b harboring NS5B polymerase S282T mutant gene to EC50 for Hepatitis C virus genotype 1b harboring wild type NS5B polymerase in human Huh7-luc clone ET replicon cells by luciferase assay; format: functional, Hepacivirus hominis, Huh-7
[13] = tested on: Hepatitis C virus; assay: Antiviral activity against Hepatitis C virus genotype 1b harboring NS5B polymerase S282T mutant gene in human Huh7-luc clone ET replicon cells assessed as inhibition of replicon replication after 3 days by luciferase assay; format: functional, organism-based, Hepacivirus hominis; conditions: Huh-7, 72 h
Summary of the method: (§3)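 Activity measured in a transient HCV replicon assay in which the NS5B polymerase carries the S282T substitution.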

[14] = tested on: Hepatitis C virus; assay: Ratio of EC90 for Hepatitis C virus harboring NS5B polymerase S282T mutant gene to EC90 for Hepatitis C virus harboring wild type NS5B polymerase; format: functional, Hepacivirus hominis
[15] = tested on: Hepatitis C virus; assay: Antiviral activity against Hepatitis C virus harboring NS5B polymerase S282T mutant gene; format: functional, Hepacivirus hominis; summary of the method: as §3

Compound	CC50 at 72 h [1] [µM]	EC50 [2] [µM]	also measured
C[C@@]1(F)[C@H](O)[C@@H](CO)O[C@H]1n1ccc(N)nc1=O	> 98	1.9	–
O=c1ccn([C@@H]2O[C@H](CO)[C@@H](O)[C@]23CCO3)c(=O)[nH]1	> 98	> 98	Ki [3]: 2.4 µM
Nc1ccn([C@@H]2O[C@H](CO)[C@@H](O)[C@]23CCO3)c(=O)n1	> 98	17.1	–
C[C@H](N[P@](=O)(OC[C@H]1O[C@@H](n2ccc(N)nc2=O)[C@@]2(CCO2)[C@@H]1O)Oc1ccccc1)C(=O)OCc1ccccc1	> 98	35.8	–
C[C@H](N[P@@](=O)(OC[C@H]1O[C@@H](n2ccc(N)nc2=O)[C@@]2(CCO2)[C@@H]1O)Oc1ccccc1)C(=O)OCc1ccccc1	> 98	41.5	–
C[C@H](N[P@](=O)(OC[C@H]1O[C@@H](n2ccc(=O)[nH]c2=O)[C@@]2(CCO2)[C@@H]1O)Oc1ccccc1)C(=O)OCc1ccccc1	> 98	2.1	–
CCCCOC(=O)[C@H](C)N[P@](=O)(OC[C@H]1O[C@@H](n2ccc(=O)[nH]c2=O)[C@@]2(CCO2)[C@@H]1O)Oc1ccccc1	> 98	2.2	–
C[C@H](N[P@@](=O)(OC[C@H]1O[C@@H](n2ccc(=O)[nH]c2=O)[C@@]2(CCO2)[C@@H]1O)Oc1cccc2ccccc12)C(=O)OCc1ccccc1	> 98	2.3	–
C[C@H](N[P@](=O)(OC[C@H]1O[C@@H](n2ccc(=O)[nH]c2=O)[C@@]2(CCO2)[C@@H]1O)Oc1cccc2ccccc12)C(=O)OCc1ccccc1	> 98	3.7	–
CCCCOC(=O)[C@H](C)NP(=O)(OC[C@H]1O[C@@H](n2ccc(=O)[nH]c2=O)[C@@]2(CCO2)[C@@H]1O)Oc1ccccc1 (some centres undefined)	> 98	3.9	AUC [4]: 10480 ng·h/mL; AUClast [5]: 9871 ng·h/mL; Tmax [6]: 6 h; Cmax [7]: 894 ng/g; Drug metabolism [8]: 2730 ng/mL; Drug metabolism [9]: 75 ng/mL; Drug metabolism [10]: 351 ng/mL; Drug metabolism [11]: 152 ng/mL; Ratio EC50 [12]: 4.8; EC50 [13]: 18.9 µM
CC[C@H](N[P@](=O)(OC[C@H]1O[C@@H](n2ccc(=O)[nH]c2=O)[C@@]2(CCO2)[C@@H]1O)Oc1ccccc1)C(=O)OCc1ccccc1	> 98	4.6	–
CC[C@H](N[P@@](=O)(OC[C@H]1O[C@@H](n2ccc(=O)[nH]c2=O)[C@@]2(CCO2)[C@@H]1O)Oc1ccccc1)C(=O)OCc1ccccc1	> 98	4.9	–
C[C@H](N[P@@](=O)(OC[C@H]1O[C@@H](n2ccc(=O)[nH]c2=O)[C@@]2(CCO2)[C@@H]1O)Oc1ccccc1)C(=O)OCc1ccccc1	> 98	5	–
CCCCOC(=O)[C@H](C)N[P@@](=O)(OC[C@H]1O[C@@H](n2ccc(=O)[nH]c2=O)[C@@]2(CCO2)[C@@H]1O)Oc1ccccc1	> 98	5.3	–
[N-]=[N+]=N[C@]1(CO)O[C@@H](n2ccc(=O)[nH]c2=O)[C@@H](O)[C@H]1O	–	> 100	–
C[C@@]1(O)[C@H](O)[C@@H](CO)O[C@H]1n1ccc(N)nc1=O	> 98	4.6	–

Compound	CC50 at 72 h [1] [µM]	EC50 [2] [µM]	also measured
CC(C)OC(=O)[C@H](C)NP(=O)(OC[C@H]1O[C@@H](n2ccc(N)nc2=O)[C@@]2(CCO2)[C@@H]1O)Oc1ccccc1 (mixture of isomers)	> 98	0.74	–
C[C@H](NP(=O)(OC[C@H]1O[C@@H](n2ccc(N)nc2=O)[C@@]2(CCO2)[C@@H]1O)Oc1ccc(Cl)cc1)C(=O)OCc1ccccc1 (mixture of isomers)	> 98	2.6	–
CC(C)COC(=O)[C@H](C)NP(=O)(OC[C@H]1O[C@@H](n2ccc(=O)[nH]c2=O)[C@@]2(CCO2)[C@@H]1O)Oc1ccccc1 (mixture of isomers)	> 98	0.23	–
O=C(CNP(=O)(OC[C@H]1O[C@@H](n2ccc(=O)[nH]c2=O)[C@@]2(CCO2)[C@@H]1O)Oc1ccc(Cl)cc1)OCc1ccccc1 (mixture of isomers)	> 98	0.32	–
C[C@H](NP(=O)(OC[C@H]1O[C@@H](n2ccc(=O)[nH]c2=O)[C@@]2(CCO2)[C@@H]1O)Oc1ccc(Cl)cc1)C(=O)OCc1ccccc1 (mixture of isomers)	> 98	1.3	–
C[C@H](NP(=O)(OC[C@H]1O[C@@H](n2ccc(=O)[nH]c2=O)[C@@]2(CCO2)[C@@H]1O)Oc1cccc2ccccc12)C(=O)OCc1ccccc1 (mixture of isomers)	> 98	2	AUC [4]: 9142 ng·h/mL; AUClast [5]: 8427 ng·h/mL; Tmax [6]: 6 h; Cmax [7]: 754 ng/g; Drug metabolism [8]: 3373 ng/mL; Drug metabolism [9]: 107 ng/mL; Drug metabolism [10]: 1713 ng/mL; Drug metabolism [11]: 293 ng/mL
CC(C)CCOC(=O)[C@H](C)NP(=O)(OC[C@H]1O[C@@H](n2ccc(=O)[nH]c2=O)[C@@]2(CCO2)[C@@H]1O)Oc1ccccc1 (mixture of isomers)	> 98	3.5	–
CC[C@H](NP(=O)(OC[C@H]1O[C@@H](n2ccc(=O)[nH]c2=O)[C@@]2(CCO2)[C@@H]1O)Oc1ccccc1)C(=O)OCc1ccccc1 (mixture of isomers)	> 98	5.7	AUClast [5]: 1108 ng·h/mL; Tmax [6]: 6 h; Cmax [7]: 419 ng/g; Drug metabolism [8]: 1480 ng/mL; Drug metabolism [9]: 87 ng/mL; Drug metabolism [10]: 202 ng/mL; Drug metabolism [11]: 215 ng/mL
C[C@H](NP(=O)(OC[C@H]1O[C@@H](n2ccc(=O)[nH]c2=O)[C@@]2(CCO2)[C@@H]1O)Oc1ccccc1)C(=O)OCc1ccccc1 (mixture of isomers)	> 98	5.7	AUClast [5]: 3263 ng·h/mL; Tmax [6]: 2 h; Cmax [7]: 775 ng/g; Drug metabolism [8]: 2457 ng/mL; Drug metabolism [9]: 81 ng/mL; Drug metabolism [10]: 304 ng/mL; Drug metabolism [11]: 112 ng/mL
Cc1ccc(C(C)C)c(OP(=O)(N[C@@H](C)C(=O)OCc2ccccc2)OC[C@H]2O[C@@H](n3ccc(=O)[nH]c3=O)[C@@]3(CCO3)[C@@H]2O)c1 (mixture of isomers)	29.6	7.5	–
CC(C)OC(=O)[C@H](C)NP(=O)(OC[C@H]1O[C@@H](n2ccc(=O)[nH]c2=O)[C@@]2(CCO2)[C@@H]1O)Oc1ccccc1 (mixture of isomers)	> 98	20.9	–
COC(=O)C(C)(C)NP(=O)(OC[C@H]1O[C@@H](n2ccc(=O)[nH]c2=O)[C@@]2(CCO2)[C@@H]1O)Oc1ccccc1 (mixture of isomers)	> 98	37.9	–
O=C(OCc1ccccc1)[C@@H](NP(=O)(OC[C@H]1O[C@@H](n2ccc(=O)[nH]c2=O)[C@@]2(CCO2)[C@@H]1O)Oc1ccccc1)c1ccccc1 (mixture of isomers)	> 92.8	> 87.2	–
CC[C@H](NP(=O)(OC[C@H]1O[C@@H](n2ccc(=O)[nH]c2=O)[C@@]2(CCO2)[C@@H]1O)Oc1ccccc1)C(=O)OC(C)C (mixture of isomers)	> 98	> 96.4	–
CC(C)OC(=O)[C@H](C)N[P@](=O)(OC[C@H]1O[C@@H](n2ccc(=O)[nH]c2=O)[C@](C)(F)[C@@H]1O)Oc1ccccc1 [SOFOSBUVIR]	–	–	Ratio [14]: 18.6; EC90 [15]: 7.8 µM
